ARFGAP1 inhibitor: inhibits rat ARF GTPase activating protein 1; inhibition, % at 16.5 µM; AID 651572; 360,000 tested, 0.26% active; Arfgap1-stimulated ARF1 GTP hydrolysis, GDP FP detection;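 active = inhibition above a per-plate limit, mean inhibition of low control wells plus 3 SD, cut at about 25% in these data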
Target sequence (Q62848 1-136 limits assumed): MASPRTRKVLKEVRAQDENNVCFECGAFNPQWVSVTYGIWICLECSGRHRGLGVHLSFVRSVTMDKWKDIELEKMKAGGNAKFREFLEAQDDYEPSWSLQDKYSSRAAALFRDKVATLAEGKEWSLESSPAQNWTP
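Repeats: one replicate per compound; assay system: rat Arfgap1 catalytic domain, aa 1-136; times: enzyme reaction 120 min at 25 °C after 20 min preincubation; detection: FP of antibody-bound GDP Alexa 633 tracer, ex 620/em 688 nm; benchmarks: high control wells lacking Arfgap1, low control full reaction with DMSO; reagent: human ARF1(Δ1-17)-GTP substrate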
PAFAH2 FP inh: inhibitors of human PAFAH2. Q99487. recombinant PAFAH2, FP-rhodamine activity probe, fluorescence polarization. inhibition, % at 3.39 µM. 340,000 tested, 0.99% active;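 active = inhibition above the mean over all tested compounds plus 3 SD, cut at about 30% in these data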;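 note: inhibitors block probe labeling of enzyme so polarization drops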
PAFAH1B2 inh: inhibitors of human PAFAH1B2 | P68402 | recombinant PAFAH1B2, FP-rhodamine activity probe, fluorescence polarization | inhibition, % at 3.39 µM | 340,000 tested, 1.2% active;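 active = inhibition above the mean of all tested compounds plus 3 SD, cut at about 24% in these data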
Target sequence (P68402 whole entry, looked up): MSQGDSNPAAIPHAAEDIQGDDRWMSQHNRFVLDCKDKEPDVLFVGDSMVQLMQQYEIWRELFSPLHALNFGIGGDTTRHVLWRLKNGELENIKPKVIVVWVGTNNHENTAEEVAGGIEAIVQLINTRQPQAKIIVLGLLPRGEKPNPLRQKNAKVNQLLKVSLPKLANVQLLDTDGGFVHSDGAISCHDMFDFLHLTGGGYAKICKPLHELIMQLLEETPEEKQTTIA
PAFAH1B3 FP inh: inhibitors of human PAFAH1B3; Q15102; recombinant PAFAH1B3, FP-rhodamine probe, fluorescence polarization; inhibition, % at 3.39 µM; 340,000 tested, 0.28% active;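 active = inhibition above the screen-wide average of all tested compounds plus 3 SD, cut at about 25% in these data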
Target sequence (Q15102 whole entry, looked up): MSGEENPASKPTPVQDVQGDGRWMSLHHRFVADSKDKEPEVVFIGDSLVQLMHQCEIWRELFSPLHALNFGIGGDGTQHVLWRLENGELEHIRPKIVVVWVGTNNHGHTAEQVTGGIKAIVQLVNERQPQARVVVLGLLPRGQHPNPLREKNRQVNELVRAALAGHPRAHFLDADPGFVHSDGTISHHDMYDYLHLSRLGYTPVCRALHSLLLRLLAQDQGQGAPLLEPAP
ASAP1 inh: inhibitors of human ASAP1 ArfGAP activity | ASAP1-stimulated ARF1 GTP hydrolysis, GDP FP detection | 360,000 tested, 0.19% active | Q9ULH1 | inhibition, % at 16.5 µM; in the data active = inhibition above about 25%
pPAFAH FP inh: inhibitors of human plasma PAF acetylhydrolase (pPAFAH) | Q13093 | recombinant pPAFAH, FP-rhodamine probe fluorescence polarization | inhibition, % at 3.39 µM | 330,000 tested, 1.5% active;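 active = inhibition above the mean inhibition across the screen plus 3 SD, cut at about 25% in these data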;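 note: inhibitors block binding of the rhodamine activity-based probe so polarization drops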
PAFAH2 confirm: confirmation of human PAFAH2 inhibitors; shares compounds with PAFAH2 FP inh; recombinant PAFAH2, FP-rhodamine activity probe, fluorescence polarization; inhibition, % at 3.39 µM; 2,300 tested, 65% active; AID 493030;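 active = mean inhibition over three repeats above a set limit taken from the earlier primary screen, cut at about 30% in these data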;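 note: inhibitor blocks binding of rhodamine activity probe so polarization falls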
A number is an active result; - = inactive; . = not tested or not shown. This is a sample that favours compounds with a hit; in the whole collection about 2.8% have one here.

SMILES	ARFGAP1 inhibitor	PAFAH2 FP inh	PAFAH1B2 inh	PAFAH1B3 FP inh	ASAP1 inh	pPAFAH FP inh	PAFAH2 confirm
CCc1ccccc1NC(=O)NC1CCCCC1	-	-	-	-	-	-	.
CCCOc1cccc(-c2nc3ccccc3c(=O)o2)c1	-	64	-	-	-	-	59
Cc1ccc(C)c(S(=O)(=O)Nc2ccc3oc(C)c(C(=O)O)c3c2)c1	-	37.6	-	-	-	-	-
COc1ccc(C(=O)OCC(=O)c2c[nH]c3ccccc23)cc1OC	-	46.7	-	-	-	-	43.9
COc1ccc(C(=O)OCC(=O)NC2CC2)cc1[N+](=O)[O-]	-	31.2	-	-	-	-	-
COc1ccccc1CNC(=O)COC(=O)/C=C/c1cccs1	-	50.5	-	-	-	-	36.9
CCOc1ccc(N=Nc2ccc(O)c3ncccc23)cc1	-	-	-	-	-	.	.
NS(=O)(=O)c1ccc(O)c(NC(=O)c2ccc([N+](=O)[O-])cc2)c1	-	31	-	-	-	-	-
C=C(C)CN(CC)c1nc(N)c2c(N)nc3c(c2c1C#N)CC(=O)N3C12CC3CC(CC(C3)C1)C2	-	-	-	-	-	-	.
COc1ccccc1NC(=O)CCc1nc2sc3c(c2c(=O)[nH]1)CCCC3	-	-	-	-	-	-	.
COC(=O)c1c(NC(=S)NNC(=O)c2ccc(Cl)s2)sc(C(=O)N(C)C)c1C	-	50	-	-	-	-	41
COc1ccc(OCCC(=O)NCc2ccccc2)cc1	-	-	-	-	-	-	.
Cc1ccc(C(=O)OCC(=O)Nc2ncc(C(F)(F)F)cc2Cl)cc1NC(=O)c1ccco1	-	36	-	-	-	-	-
Cn1cccc1C(=O)OCC(=O)Nc1ccc2c(c1)OCCO2	-	49	-	-	-	-	33
COc1cc(Cl)c(C)cc1NC(=O)COC(=O)c1ccc(CN2CCCC2=O)cc1	-	43.3	-	-	-	-	-
CN(C)c1ccccc1-c1cc(NC=O)c2ncc(-c3cccc(C(F)(F)F)c3)n2c1	-	.	.	.	-	.	.
CCCCc1c(-c2ccccc2OC)ncn1Cc1cccc(C)c1	-	.	.	.	-	.	.
O=C(COC(=O)c1ccc(O)cc1)Nc1ccccc1-c1ccccc1	-	46.3	-	-	-	-	38.7
COc1ccc(/C=N/NC(=O)c2ccccc2O)cc1Cn1cc([N+](=O)[O-])cn1	-	-	-	-	-	-	.
O=C(COC(=O)c1ccco1)NCc1cccs1	-	34	-	-	-	-	-
Oc1ccc(Br)cc1CNc1cccc2cccnc12	-	-	-	-	-	-	.
c1ccc(C2[C@H]3CN(CC4CCCCC4)[C@H](c4ccccc4)C34CC2(c2cccnc2)C4)cc1 (some centres undefined)	-	55.7	-	-	-	-	-
CCOc1cc(C(=O)OCC(=O)c2c[nH]c3ccccc23)ccc1OCC(=O)N1CCOCC1	-	44.7	-	-	-	-	32.5
O=C(Nc1cc(S(=O)(=O)N2CCOCC2)ccc1O)c1ccco1	-	57.1	-	-	-	-	43.7
CN(C)CCCNc1nc2sc3c(c2c(=O)n1CCc1ccccc1)CCCCC3	-	-	-	-	-	-	.
SMILES	ARFGAP1 inhibitor	PAFAH2 FP inh	PAFAH1B2 inh	PAFAH1B3 FP inh	ASAP1 inh	pPAFAH FP inh	PAFAH2 confirm
CC1(C(=O)NCc2cccc(Cl)c2)Cc2c(-c3cccc(C(N)=O)c3)ccnc2O1 (centres undefined)	-	.	.	.	-	.	.
O=C(Nc1ccc(S(=O)(=O)N2CCOCC2)cc1)c1ccco1	-	-	-	-	-	-	.
O=c1cc(-c2ccccc2)nc2cc(-c3ccc(F)cc3)[nH]n12	-	64.0	-	-	-	-	-
COC(=O)c1c(NC(=O)/C=C/C(=O)O)sc(C)c1-c1ccc(C(C)C)cc1	-	-	-	-	-	-	.
COCCCC1CCN(C(=O)c2cc(COc3cc(C)ccc3C)on2)CC1	-	-	-	-	-	-	.
O=C(CNC(=O)C12CC3CC(CC(C3)C1)C2)N1CCN(S(=O)(=O)/C=C/c2ccccc2)CC1	-	35.3	-	-	-	-	-
O=C(CCCN1C(=O)/C(=C\c2cccs2)SC1=S)Nc1ccccc1O	-	.	.	.	-	.	.
CCCCCCOC(=O)c1ccc(OC(=O)c2cccnc2)cc1	.	41.0	-	-	.	-	32.4
O=C(C1CCN(S(=O)(=O)c2ccc(Cl)cc2)CC1)N1CCCCCCC1	-	-	-	-	-	-	.
COCCNC(=O)C1CCCN(C(=O)/C=C/c2ccccc2)CC1 (centres undefined)	-	.	.	.	-	.	.
O=C1NCCOc2ccccc21	-	.	.	.	-	.	.
CS(=O)(=O)c1ccc(Cl)c(NC(=O)Cc2ccccc2F)c1	-	52.2	-	-	-	-	30.4
O=C(COC(=O)c1ccc(CO)cc1)NCc1cccs1	-	43	-	-	-	-	35
Cc1cc(C)c(OCC(=O)Nc2ccccn2)c([N+](=O)[O-])c1	-	33	-	-	-	-	-
COc1ccc(/C=C/C(=O)OCC(=O)NCCC2=CCCCC2)cc1	-	64.7	-	-	-	-	53.2
O=C(Nc1ccccc1)c1ccccc1NS(=O)(=O)c1ccc(Cl)s1	-	71	-	-	-	-	75
COCCOC(=O)c1c(C)n(C)c2ccc(OC(=O)C3CC3)cc12	-	38.9	-	-	-	-	-
COc1cccc(CC(=O)Nc2nc(-c3ccc(F)c(F)c3)cs2)c1	-	-	-	-	-	-	.
O=c1[nH]nc(CNc2ccc(C(F)(F)F)cc2)c2ccccc12	-	50.3	-	-	-	-	34.5
Cc1ccc(NC(=O)COC(=O)c2ccc3c(c2)OCO3)cc1S(=O)(=O)N1CCCCC1	-	69	-	-	-	-	63
N/C(=N\OC(=O)c1cccs1)c1cccc(Br)c1	-	47	-	-	-	-	42
Cc1cccc(/C(N)=N/OC(=O)c2cccs2)c1	-	45	-	-	-	-	30
CC(C)(O)/C=C/C[C@](C)(O)C1CC[C@]2(C)C1[C@H](O[C@H]1O[C@@H](CO)[C@H](O)[C@@H](O)[C@@H]1O)CC1[C@@]3(C)CC[C@H](O)C(C)(C)C3[C@@H](O)C[C@]12C (some centres undefined)	-	-	-	-	-	-	.
